The term pIC50 denotes the negative decadic logarithm of the IC50, by convention in mol/L. One may read the inhibition as how much of the control response was suppressed.

For eight compounds, IC50, Imax and inhibition results are on record in ChEMBL document CHEMBL3734738, “A structure-activity relationship of non-peptide macrocyclic histone deacetylase inhibitors and their anti-proliferative and anti-inflammatory activities” (Bioorg Med Chem, 2015).

pIC50: −log10 of the molar value. The source made the active and inactive calls. No cut-off for these calls is given here.

In assay [1] the test system is Vero. Kind of assay: Cytotoxicity against African green monkey Vero cells after 72 hrs by MTS assay. It is filed as cell-based. The conditions noted are these: Chlorocebus sabaeus. An outline of the steps: (§1)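 Cells kept in DMEM with 10% FBS and 1% penicillin-streptomycin, seeded in 96-well plates for 24 h, then exposed to a range of drug concentrations for 72 h at 0.1% DMSO; viability read by MTS assay per manufacturer's protocol.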
(In general: Formazan colour is commonly taken as a measure of viable cells.)

Assay [2] has as its target T1, Protein deacetylase HDAC6 (Homo sapiens, UniProt Q9UBN7).
T1 sequence (Q9UBN7 whole entry): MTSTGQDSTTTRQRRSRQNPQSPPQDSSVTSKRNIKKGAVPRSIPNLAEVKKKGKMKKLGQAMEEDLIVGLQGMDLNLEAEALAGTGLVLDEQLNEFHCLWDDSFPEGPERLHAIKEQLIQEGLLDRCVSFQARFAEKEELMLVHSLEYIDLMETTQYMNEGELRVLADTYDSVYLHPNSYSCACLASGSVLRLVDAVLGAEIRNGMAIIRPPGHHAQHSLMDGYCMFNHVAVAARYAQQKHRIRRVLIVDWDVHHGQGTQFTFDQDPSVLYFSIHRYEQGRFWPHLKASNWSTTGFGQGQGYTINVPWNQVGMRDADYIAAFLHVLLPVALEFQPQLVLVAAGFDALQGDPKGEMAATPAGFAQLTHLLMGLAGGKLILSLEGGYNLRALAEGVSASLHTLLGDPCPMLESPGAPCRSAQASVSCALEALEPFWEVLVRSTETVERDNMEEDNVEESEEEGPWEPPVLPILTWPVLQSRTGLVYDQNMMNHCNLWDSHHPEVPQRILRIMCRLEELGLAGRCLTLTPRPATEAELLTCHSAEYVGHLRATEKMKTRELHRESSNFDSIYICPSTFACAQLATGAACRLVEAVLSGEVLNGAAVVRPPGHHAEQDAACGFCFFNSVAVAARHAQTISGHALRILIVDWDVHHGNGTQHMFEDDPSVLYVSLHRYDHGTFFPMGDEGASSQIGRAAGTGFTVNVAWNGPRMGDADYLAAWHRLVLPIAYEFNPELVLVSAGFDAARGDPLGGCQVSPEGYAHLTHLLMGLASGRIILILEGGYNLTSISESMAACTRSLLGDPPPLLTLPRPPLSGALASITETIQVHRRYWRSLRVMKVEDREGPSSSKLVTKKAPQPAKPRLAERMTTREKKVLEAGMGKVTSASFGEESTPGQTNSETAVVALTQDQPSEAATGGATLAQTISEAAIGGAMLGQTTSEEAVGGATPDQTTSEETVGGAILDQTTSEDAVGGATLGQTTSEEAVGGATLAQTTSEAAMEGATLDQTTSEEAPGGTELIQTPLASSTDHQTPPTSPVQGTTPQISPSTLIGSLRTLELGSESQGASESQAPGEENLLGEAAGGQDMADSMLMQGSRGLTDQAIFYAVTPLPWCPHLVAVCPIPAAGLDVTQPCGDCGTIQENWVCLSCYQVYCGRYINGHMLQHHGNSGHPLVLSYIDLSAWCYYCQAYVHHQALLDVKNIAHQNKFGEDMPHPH
Kind of assay: Inhibition of recombinant HDAC6 (unknown origin) expressed in Escherichia coli BL21(DE3) after 60 mins using trichostatin A by label-free mass spectrometry-based SAMDI assay.

Assay [3] in a line: Inhibition of NTHi-induced NF-kappaB activation in human BEAS-2B cells treated 1 hr before NTHi stimulation measured after 5 hrs by luciferase assay. It is filed as cell-based. Particulars: Homo sapiens, BEAS-2B; read-out: IC50.
The target of assay [4] is T2, Histone deacetylase 8 (Homo sapiens, UniProt Q9BY41).
T2 sequence (Q9BY41 whole entry): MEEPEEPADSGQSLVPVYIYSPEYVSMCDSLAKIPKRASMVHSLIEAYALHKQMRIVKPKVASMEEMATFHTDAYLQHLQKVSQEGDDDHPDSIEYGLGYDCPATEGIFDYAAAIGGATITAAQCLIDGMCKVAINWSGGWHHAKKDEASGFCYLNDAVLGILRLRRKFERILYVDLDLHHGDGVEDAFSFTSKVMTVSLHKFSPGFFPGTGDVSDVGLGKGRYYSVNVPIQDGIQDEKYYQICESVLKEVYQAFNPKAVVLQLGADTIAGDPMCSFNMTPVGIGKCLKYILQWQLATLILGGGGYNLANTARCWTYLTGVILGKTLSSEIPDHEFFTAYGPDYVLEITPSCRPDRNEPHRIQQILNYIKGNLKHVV
Kind of assay: Inhibition of recombinant HDAC8 (unknown origin) expressed in Escherichia coli BL21(DE3) after 60 mins using trichostatin A by label-free mass spectrometry-based SAMDI assay.

The subject of assay [5] is A549. In words: Cytotoxicity against human A549 cells after 72 hrs by MTS assay. It is filed as functional, cell-based. The conditions noted are these: Homo sapiens, A549, 72 h; read-out: IC50. An outline of the steps:
as §1

For assay [6], the species on record is Homo sapiens. The conditions noted are these: at 1 µM.
Assay [7] addresses T3, Histone deacetylase 1 (Homo sapiens, UniProt Q13547). Kind of assay: Inhibition of recombinant HDAC1 (unknown origin) expressed in Escherichia coli BL21(DE3) after 60 mins using trichostatin A by label-free mass spectrometry-based SAMDI assay.
The subject of assay [8] is MCF7. In words: Cytotoxicity against human MCF7 cells after 72 hrs by MTS assay. It is filed as functional, cell-based. The conditions noted are these: Homo sapiens, MCF7, 72 h; read-out: IC50. An outline of the steps:
as §1

The test system of assay [9] is BEAS-2B. Kind of assay: Antiinflammatory activity in human BEAS2B cells assessed as inhibition of NTHi-induced IL-1alpha mRNA expression at 1 uM treated 2 hrs before NTHi stimulation measured after 1.5 hrs by Q-PCR analysis. It is filed as functional, cell-based. An outline of the steps:
(§2)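 BEAS-2B cells pretreated 2 h with inhibitor at 1 μM, then stimulated 1.5 h with NTHi; PBS-treated cells as unstimulated control. Total RNA isolated with TRIzol, reverse transcribed, and TNF-α, IL-1α, IL-1β mRNA quantified by SYBR Green real-time PCR with 500 nM primers, reactions in triplicate; mean of n=3, representative of three independent experiments.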

Assay [10] deals with BEAS-2B. In words: Antiinflammatory activity in human BEAS2B cells assessed as inhibition of NTHi-induced IL-1beta mRNA expression at 1 uM treated 2 hrs before NTHi stimulation measured after 1.5 hrs by Q-PCR analysis. It is filed as functional, cell-based. An outline of the steps:
as §2

The test system of assay [11] is BEAS-2B. Kind of assay: Antiinflammatory activity in human BEAS2B cells assessed as inhibition of NTHi-induced TNFalpha mRNA expression at 1 uM treated 2 hrs before NTHi stimulation measured after 1.5 hrs by Q-PCR analysis. Type of assay: functional, cell-based. An outline of the steps: as §2
Assay [12] has as its target T3, Histone deacetylase 1. Kind of assay: Inhibition of recombinant HDAC1 (unknown origin) expressed in Escherichia coli BL21(DE3) at 10 uM after 60 mins using trichostatin A by label-free mass spectrometry-based SAMDI assay.

T3 sequence (Q13547 whole entry): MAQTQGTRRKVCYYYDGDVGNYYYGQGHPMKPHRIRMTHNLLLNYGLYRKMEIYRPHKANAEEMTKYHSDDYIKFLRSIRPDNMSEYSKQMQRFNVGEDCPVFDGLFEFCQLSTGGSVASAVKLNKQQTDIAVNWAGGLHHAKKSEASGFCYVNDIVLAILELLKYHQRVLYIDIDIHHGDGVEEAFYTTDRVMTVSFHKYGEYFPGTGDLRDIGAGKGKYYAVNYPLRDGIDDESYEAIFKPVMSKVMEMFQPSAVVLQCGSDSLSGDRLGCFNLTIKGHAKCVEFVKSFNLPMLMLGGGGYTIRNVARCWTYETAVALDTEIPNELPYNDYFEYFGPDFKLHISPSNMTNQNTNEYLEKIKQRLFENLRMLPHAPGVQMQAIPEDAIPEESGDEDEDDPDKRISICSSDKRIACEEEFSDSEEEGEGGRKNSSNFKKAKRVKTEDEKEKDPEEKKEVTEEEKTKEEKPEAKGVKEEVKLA

In the case of `CC[C@@H]1OC(=O)[C@@H](C)[C@H](O[C@H]2C[C@@](C)(OC)[C@@H](O)[C@H](C)O2)[C@H](C)[C@H](O[C@@H]2O[C@H](C)C[C@H](N(C)Cc3ccc(-c4cn(CCCCCCC(=O)NO)nn4)cc3)[C@H]2O)[C@@](C)(OC)C[C@H](C)C(=O)[C@@H](C)[C@@H](O)[C@@]1(C)O` (stereo in doubt), the pIC50 in assay [1] was 5.31; in assay [2], 8.18; in assay [3] it was 6.61; in assay [4] it was 6.15; in assay [5] it was 5.64; in [7], 6.68. Also, the pIC50 in assay [8] was 5.54. The same compound returned an Imax in assay [6] of 35.9%.

As to `CC[C@@H]1OC(=O)[C@@H](C)[C@H](O[C@@H]2C[C@](C)(OC)[C@@](O)(CN(C)C)[C@@H](C)O2)[C@H](C)[C@H](O[C@@H]2O[C@H](C)C[C@H](N(C)Cc3ccc(-c4cn(CCCCCCC(=O)NO)nn4)cc3)[C@H]2O)[C@@](C)(OC)C[C@H](C)C(=O)[C@@H](C)[C@@H](O)[C@@]1(C)O`, the pIC50 in [1] is 5.68; in assay [2], 7.50; in assay [3] it was 6.59; in [4], 5.66; in [5], 5.45; in [7] it was 7.48. For the same compound, in assay [8], the pIC50 is 5.84. Moreover, the Imax in assay [6] was 33.4%.

Take `CC[C@@H]1OC(=O)[C@H](C)[C@@H](O[C@@H]2C[C@](C)(OC)[C@H](O)[C@@H](C)O2)[C@@H](C)[C@@H](O[C@@H]2O[C@H](C)C[C@H](N(C)Cc3cccc(-c4cn(CCCCCCC(=O)NO)nn4)c3)[C@H]2O)[C@](C)(O)C[C@@H](C)CN(C)[C@H](C)[C@@H](O)[C@]1(C)O`: the pIC50 in assay [1] is 5.08; in [2] it was 7.39; in [3], 6.22; in assay [4] it was 5.84; in assay [5], 5.39; in [7], 7.00. The pIC50 in assay [8] is 5.63. Further, the Imax in [6] was 43.3%.

Take `CC[C@@H]1OC(=O)[C@@H](C)[C@H](O[C@H]2C[C@@](C)(OC)[C@](O)(CN(C)Cc3ccc(-c4cn(CCCCCCC(=O)NO)nn4)cc3)[C@H](C)O2)[C@H](C)[C@H](O[C@@H]2O[C@H](C)C[C@H](N(C)C)[C@H]2O)[C@@](C)(OC)C[C@H](C)C(=O)[C@@H](C)[C@@H](O)[C@@]1(C)O`: the pIC50 in [1] was 5.81; in assay [2] it was 8.55; in [3] it was 6.71; in [4], 5.74; in assay [5], 6.00; in [7], 7.62. Besides, in assay [8], the pIC50 was 6.16. Also, the inhibition result in assay [9], in assay [10] and in assay [11] was “Active” each time. Moreover, the Imax in [6] stood at 35.6%.

With `CC[C@H]1OC(=O)[C@H](C)[C@@H](O[C@@H]2C[C@](C)(OC)[C@@](O)(CN(C)Cc3ccc(-c4cn(CCCC(=O)NO)nn4)cc3)[C@@H](C)O2)[C@@H](C)[C@@H](O[C@H]2O[C@@H](C)C[C@@H](N(C)C)[C@@H]2O)[C@](C)(OC)C[C@@H](C)C(=O)[C@H](C)[C@H](O)[C@]1(C)O`, the inhibition in [12] stood at 27%. The figures for the negative-log IC50 (pIC50) in assay [2], in [4] and in [7] were 6.44, 5.60 and less than 5.00, respectively.

With `CC[C@H]1OC(=O)[C@@H](C)[C@H](O[C@H]2C[C@@](C)(OC)[C@@H](O)[C@H](C)O2)[C@H](C)[C@H](O[C@H]2O[C@@H](C)C[C@@H](N(C)Cc3ccc(-c4cn(CCCCCCC(=O)NO)nn4)cc3)[C@@H]2O)[C@@](C)(O)C[C@H](C)CN(C)[C@@H](C)[C@H](O)[C@@]1(C)O` (stereo in doubt), the pIC50 is 5.23 in assay [1]; 8.14 in [2]; 6.55 in assay [3]; 6.50 in assay [4]; 5.63 in assay [5]; 7.16 in assay [7]. The pIC50 in assay [8] is 5.39. Moreover, the Imax in assay [6] is 41.4%.

On to `CC[C@H]1OC(=O)[C@H](C)C(=O)[C@H](C)[C@@H](O[C@@H]2O[C@H](C)C[C@H](N(C)Cc3ccc(-c4cn(CCCCCCC(=O)NO)nn4)cc3)[C@H]2O)[C@@](C)(OC)C[C@@H](C)C2=NCCN3C(=O)O[C@@]1(C)[C@H]3[C@H]2C`, for which the inhibition result in assay [9], in [10] and in assay [11] was “Active” each time. In addition, the pIC50 in assay [2] was 8.16; in assay [3] it was 7.33; in [4] it was 5.82; in assay [5], 5.66; in [7] it was 7.68; in [8], 5.70. Moreover, in [6], the Imax is 35.3%.

On to `CC[C@@H]1OC(=O)[C@@H](C)[C@H](O[C@H]2C[C@@](C)(OC)[C@@H](O)[C@H](C)O2)[C@@H](C)[C@H](O[C@H]2O[C@@H](C)C[C@@H](N(C)C)[C@@H]2O)[C@](C)(O)C[C@H](C)CN(Cc2ccc(-c3cn(CCCCCCC(=O)NO)nn3)cc2)[C@H](C)[C@H](O)[C@@]1(C)O`, for which the pIC50 was 5.18 in [1]; 8.33 in [2]; 6.61 in [3]; 5.77 in [4]; 5.08 in assay [5]; 7.79 in assay [7]. Further, in assay [8], the negative-log IC50 (pIC50) is 5.20. The inhibition result in [9], in [10] and in [11] was “Active” in each case. The Imax in assay [6] was determined as 31.4%.
